LANA-nucl inh = inhibitors of KSHV LANA-nucleosome binding, primary screen, biochemical, fluorescence polarization, FITC-LANA1-23, chicken nucleosomes; FITC-LANA1-23 / chicken nucleosome fluorescence polarization; stronger effect = lower value; hit rate 0.3% among 51,000; z-score (concentration not given with the values);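 active = both repeat wells score below -2 in polarization z-score versus plate sample wells, excluding overly bright wells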
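Test system: purified chicken nucleosomes with FITC-labelled LANA N-terminal peptide (1-23); Input: 240 nM purified chicken nucleosomes (480 nM peptide binding sites), final; Medium: TEN-BT buffer, pH 7.5; Timing: 10–45 min, room temperature; Technique: fluorescence polarization, 480 nm excitation, 535 nm parallel and perpendicular emission; Replication: duplicates.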
BasE inh = BasE siderophore enzyme inhibitors, primary screen, biochemical, Acinetobacter baumannii ATCC 17978, fluorescence polarization; AID 485350, 2010; purified BasE, fluorescence polarization binding displacement; hit rate 0.1% among 84,000; inhibition, % (test concentration not listed); in the data active = inhibition above about 25%, passing the limit was not always enough;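 also: 0% = negative plate control signal and 100% = positive plate control signal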
Active calls of the source: *; x = no result shown. This excerpt belongs to a sample that is enriched for hits.

SMILES	LANA-nucl inh	BasE inh
C#CCN1CCCC2(CCOC(C)(CC)C2)C1 (stereo unspecified)	-0.074	4.3
Cc1cccc2cc(C=C(C#N)C#N)c(Cl)nc12	-0.702	0.4
CC(C)c1ccc(O)cc1	x	9.6
CN1CCc2c(C#N)c(N)n(N)c(=S)c2C1	-3.8*	41.7
O=S(=O)(c1ccc(O)cc1)c1ccc(O)cc1	x	66.3*
N#CC(C#N)=Cc1ccc(-c2ccccc2)o1	-4.69*	-26.4
c1ccc2c(c1)Oc1ccccc1O2	0.5	0.5
CC(=O)NC1C(OC2OC(CC(O)C3OC(n4ccc(=O)[nH]c4=O)C(O)C3O)C(O)C(O)C2NC(=O)/C=C\CC(C)C)OC(CO)C(O)C1O (stereo unspecified)	-0.015	x
COc1ccc2c(c1OC)C(=O)OC2C1c2cc3c(cc2CCN1C)OCO3 (stereo unspecified)	-0.68	-1.5
CCCCCCc1cc(O)c2c(c1)OC(C)(C)C1=C2CCN(C)C1	-0.303	-1.1
CN1CCc2c(C#N)c(Cl)nc(NCc3ccccc3)c2C1	0.063	1.7
CC[C@@]1(O)C[C@H](O[C@H]2C[C@H](N(C)C)[C@H](O)[C@H](C)O2)c2c(cc3c(c2O)C(=O)c2c(O)ccc(O)c2C3=O)[C@H]1C(=O)OC	-2.78*	4.9
N#Cc1c(/N=C/c2ccc(O)cc2O)sc2c1C1CCN2CC1	-3.89*	17.3
CCN1CCN(c2ccc(N)cc2)CC1	-2.87*	x
CN1CCc2cc3c(c4c2C1Cc1ccccc1-4)OCO3 (stereo unspecified)	-3.19*	22.4
O=C1NC(=O)N(Cc2ccccc2)C(=O)/C1=C\c1ccccc1	x	0.8
Cc1ccc(C=C(C#N)C#N)o1	-0.564	3.6
CC1CCCCN1CC(=O)c1cc(Cl)ccc1Cl (stereo unspecified)	x	0.4
CC[C@@]1(O)C[C@H](O[C@H]2C[C@H](N(C)C)[C@H](O)[C@H](C)O2)c2c(cc3c(c2O)C(=O)c2c(O)cccc2C3=O)[C@H]1C(=O)OC	2.2	-2.1
CN1CCN(c2ccc(N)cc2)CC1	x	-0.1
ClCc1nc2ccccc2[nH]1	0.0625	x
